What all share (assay type): functional, cell-based
One test concerns DU-145. Briefly: Anticancer activity against human DU145 cells after 24 hrs by MTT assay. To be noted: DU-145, 24 h. The essentials: (§1)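 Cells maintained in RPMI-1640 with 10% heat-inactivated FBS and 1% penicillin/streptomycin. Seeded at 4.0 × 10³ cells/well for 12 h, then exposed to compounds over a 10 nM–1 mM range for 24 h. MTT added to 0.5 mg/ml final for 30 min. Cells washed twice in PBS and lysed in DMSO. Absorbance read at 570 nm; IC50 reported.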
(Formazan colour is commonly taken as a measure of viable cells.)

A further test deals with LNCaP. The experiment in a line: Anticancer activity against human LNCAP cells after 24 hrs by MTT assay. The essentials:
as §1

The test system of another test is MCF7. The experiment in a line: Anticancer activity against human MCF7 cells after 24 hrs by MTT assay. To be noted: MCF7, 24 h. The gist of the method:
as §1

Test [1] is described as follows: Anticancer activity against human MDA231 cells after 24 hrs by MTT assay. The settings on record: MDA-MB-231, 24 h. The essentials:
as §1

The test system of the next test is HCT-116. The experiment in a line: Anticancer activity against human HCT116 cells after 24 hrs by MTT assay. The settings on record: HCT-116, 24 h. The essentials:
as §1

The test system of a further test is MIA PaCa-2. Briefly: Anticancer activity against human MIAPaCa2 cells after 24 hrs by MTT assay. The settings on record: MIA PaCa-2, 24 h. The essentials:
as §1

For the next test, the system named is PC-3. The experiment in a line: Anticancer activity against human PC3 cells after 24 hrs by MTT assay. The settings on record: PC-3, 24 h. The essentials: as §1

The IC50 is the concentration that gives 50% inhibition. A lower IC50 goes with greater potency in that assay. Regarding `Fc1ccc(-c2nc(-c3ccccc3)no2)cc1`, the IC50 is more than 1000 µM in the test on DU-145; 23.7 µM with LNCaP; more than 1000 µM in the test with MCF7; more than 1000 µM in test [1]; more than 1000 µM with HCT-116; more than 1000 µM in the test on MIA PaCa-2. In the test with PC-3, this compound had an IC50 of more than 1000 µM.
Consider `COc1ccc(-c2noc(-c3ccc(F)cc3)n2)cc1O`, for which the IC50 in the test with DU-145 is more than 1000 µM; in the test with LNCaP it was more than 1000 µM; in the test on MCF7 it was more than 1000 µM; in test [1], more than 1000 µM; with HCT-116, more than 1000 µM; in the test with MIA PaCa-2 it was 351 µM. The same compound displayed an IC50 in the test with PC-3 of more than 1000 µM.
Regarding `COc1ccc(-c2noc(C3CCCN3)n2)cc1OC1CCCC1` (stereo not drawn), the IC50 in the test on DU-145 is 242 µM; in the test on LNCaP it was 0.043 µM; with MCF7 it was more than 1000 µM; in test [1], 212 µM; in the test with HCT-116, 185 µM; in the test on MIA PaCa-2 it was 19.5 µM. In the test on PC-3, the IC50 was more than 1000 µM.
As to `COc1ccc(-c2noc(-c3ccc(F)cc3)n2)cc1OC1CCCC1`, the IC50 in the test with DU-145 was 20.7 µM; with LNCaP, 87.9 µM; in the test on MCF7, 3.88 µM; in test [1], 55.5 µM; in the test with HCT-116, 210 µM; in the test on MIA PaCa-2, 6.09 µM. Also, in the test with PC-3, the IC50 was more than 1000 µM.
For the compound `COc1ccc(-c2noc(-c3ccncc3)n2)cc1OC1CCCC1`, the IC50 in the test on DU-145 is more than 1000 µM; in the test with LNCaP it was more than 1000 µM; with MCF7, more than 1000 µM; in test [1], 240 µM; in the test on HCT-116 it was more than 1000 µM; in the test on MIA PaCa-2 it was 9.33 µM. In addition, the IC50 in the test on PC-3 was more than 1000 µM.
For `COc1ccc(-c2noc(CC(C)=O)n2)cc1OC1CCCC1`, the IC50 with DU-145 stood at 302 µM; with LNCaP, 28.3 µM; in the test on MCF7 it was 174 µM; in test [1] it was 53.3 µM; with HCT-116, 185 µM; with MIA PaCa-2 it was 3.01 µM. This compound came in with an IC50 with PC-3 of more than 1000 µM.
As for `COc1ccc(-c2noc(C3CCNCC3)n2)cc1OC1CCCC1`, the IC50 in the test on DU-145 came out at 0.057 µM; in the test with LNCaP it was 0.01 µM; with MCF7 it was 3.88 µM; in test [1], 0.37 µM; with HCT-116, 1.54 µM; with MIA PaCa-2 it was 0.54 µM. The compound further gave an IC50 in the test with PC-3 of more than 1000 µM.
In the case of `COc1ccc(-c2noc(Cc3c[nH]c4ccccc34)n2)cc1OC1CCCC1`, the IC50 is more than 1000 µM in the test on DU-145; more than 1000 µM with LNCaP; more than 1000 µM in the test with MCF7; more than 1000 µM in test [1]; more than 1000 µM in the test with HCT-116; 9.56 µM in the test with MIA PaCa-2. The compound further gave an IC50 in the test with PC-3 of more than 1000 µM.
`c1ccc(-c2noc(-c3ccncc3)n2)cc1`: the IC50 was 657 µM in the test on DU-145; 710 µM with LNCaP; more than 1000 µM in the test on MCF7; more than 1000 µM in test [1]; more than 1000 µM in the test on HCT-116; 497 µM in the test on MIA PaCa-2. In the test on PC-3, the IC50 was more than 1000 µM.
On to `COc1ccc(-c2noc(-c3ccccc3)n2)cc1OC1CCCC1`, for which the IC50 (with DU-145; in the test with LNCaP; in the test with MCF7; in test [1]; in the test with HCT-116; with MIA PaCa-2) was more than 1000 µM in each case. Also, the IC50 in the test with PC-3 was more than 1000 µM.
Turning to `COc1ccc(-c2noc(-c3ccc(Cl)cc3)n2)cc1OC1CCCC1`, the IC50 in the test on DU-145 was 122 µM; in the test with LNCaP, 20.8 µM; with MCF7, 174 µM; in test [1], 396 µM; with HCT-116, more than 1000 µM; in the test on MIA PaCa-2, 0.74 µM. Also, the IC50 with PC-3 is more than 1000 µM.
For the compound `COc1ccc(-c2noc(-c3cccnc3)n2)cc1OC1CCCC1`, the IC50 (with DU-145; in the test on LNCaP; in the test on MCF7; in test [1]; with HCT-116; with MIA PaCa-2) was more than 1000 µM each time. Also, the IC50 in the test on PC-3 was more than 1000 µM.
For the compound `COc1cc(-c2noc(-c3ccncc3)n2)ccc1OCc1ccccc1`, the half-inhibitory concentration (IC50) (with DU-145; in the test with LNCaP; in the test on MCF7; in test [1]; in the test with HCT-116; in the test on MIA PaCa-2) was more than 1000 µM throughout. The compound further returned an IC50 in the test with PC-3 of more than 1000 µM.
On to `COc1ccc(-c2noc(-c3ccc(O)cc3)n2)cc1OC1CCCC1`, for which the IC50 in the test on DU-145 came out at 0.78 µM; in the test with LNCaP, 0.86 µM; with MCF7, 0.39 µM; in test [1] it was 0.31 µM; with HCT-116, 0.27 µM; in the test on MIA PaCa-2 it was 0.48 µM. Further, in the test with PC-3, 162 µM corresponded to half-maximal inhibition (IC50).

(Values after ChEMBL document CHEMBL1151891, “Synthesis and anticancer activities of novel 3,5-disubstituted-1,2,4-oxadiazoles” (Bioorg Med Chem Lett, 2009).)
